Results taken from ChEMBL document CHEMBL1828539, “Development of a novel furocoumarin derivative inhibiting NF-κB dependent biological functions: design, synthesis and biological effects” (Eur J Med Chem, 2011).
Active and inactive are the calls of the source. No cut-off for these calls is given here.

Experiments:
[1] = Inhibition of reconstituted NF-KB p50-p65 heterodimer/DNA interaction after 20 mins by EMSA
Outline: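 p50 (10 ng) plus p65 (10 ng) human NF-κB proteins preincubated 20 min at room temperature with varying compound concentrations in buffer TF, 5% glycerol, 1 mM DTT. 0.25 ng 32P-labeled NF-κB site oligo then added for a further 20 min. Bound and free probe separated on 6% native polyacrylamide gel (0.25× TBE, 200 V); autoradiography.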

IB3-1 [2] = assay: Inhibition of NFkappa B in human IB3-1 cells assessed as inhibition of TNF-alpha-induced IL8 mRNA accumulation at 10 uM after 24 hrs by RT-PCR analysis relative to control; assay type: cell-based
Outline: (§1)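 IB3-1 CF bronchial cells (ΔF508/W1282X, adeno12/SV40-immortalized) grown in LHC-8 with 5% FBS, without gentamycin, at 37 °C. Exposed to compound and TNF-α (80 ng/ml) for 24 h. Total RNA extracted with TRIzol, oligo(dT)-primed AMV reverse transcription, then 40-cycle real-time PCR with IL-8 primers. IL-8 mRNA expressed relative to uninduced IB3-1 cells; n = 3.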

IB3-1 [3] = assay: Inhibition of NFkappa B in human IB3-1 cells assessed as inhibition of TNF-alpha-induced IL8 mRNA accumulation at 50 uM after 24 hrs by RT-PCR analysis relative to control; assay type: cell-based; outline: as §1
IB3-1 [4] = assay: Inhibition of NFkappa B in human IB3-1 cells assessed as inhibition of TNF-alpha-induced IL8 protein release at 30 uM after 24 hrs relative to control; assay type: cell-based
Outline: (§2)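 IB3-1 CF cells in LHC-8 with 5% FBS treated 24 h with compound plus TNF-α (80 ng/ml). IL-8 released into the culture supernatant measured by singleplex bead immunoassay (Bio-Plex): sample incubated with anti-IL-8 beads, then detection antibody, then streptavidin-phycoerythrin, read against cytokine standards as pg/ml; n = 3.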

IB3-1 [5] = assay: Inhibition of NFkappa B in human IB3-1 cells assessed as inhibition of TNF-alpha-induced IL8 protein release at 10 uM after 24 hrs relative to control; assay type: cell-based; outline: as §2
IB3-1 [6] = assay: Inhibition of NFkappa B in human IB3-1 cells assessed as inhibition of TNF-alpha-induced IL8 protein release at 50 uM after 24 hrs relative to control; assay type: cell-based; outline: as §2
IB3-1 [7] = assay: Inhibition of NFkappa B in human IB3-1 cells assessed as inhibition of TNF-alpha-induced IL8 mRNA accumulation at 30 uM after 24 hrs by RT-PCR analysis relative to control; assay type: cell-based; outline: as §1
[8] = Inhibition of NF-KB p50 subunit/DNA interaction after 20 mins by EMSA
Outline: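 Human NF-κB p50 protein (10 ng) preincubated 20 min at room temperature with varying compound concentrations in buffer TF plus 5% glycerol, 1 mM DTT. Then 0.25 ng 32P-labeled double-stranded NF-κB consensus oligo (5'-CGC TGG GGA CTT TCC ACG G-3') added for 20 min more. Complexes resolved on 6% polyacrylamide gel in 0.25× TBE at 200 V; autoradiography.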

| inhibition [1] | inhibition [8] | Structure (SMILES) | inhibition (IB3-1 [2]) | inhibition (IB3-1 [3]) | inhibition (IB3-1 [4]) | inhibition (IB3-1 [5]) | inhibition (IB3-1 [6]) | inhibition (IB3-1 [7]) |
| --- | --- | --- | --- | --- | --- | --- | --- | --- |
| Active | – | Cc1c(CC(=O)NC(Cc2ccccc2)C(=O)O)c(=O)oc2c(C)c3occ(C(C)(C)C)c3cc12 (racemic) | inactive | Active | Active | inactive | Active | Active |
| Active | Active | Cc1c(CC(=O)NC(Cc2ccccc2)C(=O)O)c(=O)oc2cc3occ(C(C)(C)C)c3cc12 (racemic) | – | – | – | – | – | – |
| Active | Active | Cc1c(CC(=O)N[C@@H](Cc2ccccc2)C(=O)O)c(=O)oc2cc3occ(C(C)(C)C)c3cc12 | – | – | – | – | – | – |
